Experimental data from ChEMBL document CHEMBL1131440, “Synthesis and potent antifolate activity and cytotoxicity of B-ring deaza analogues of the nonpolyglutamatable dihydrofolate reductase inhibitor Nalpha-(4-amino-4-deoxypteroyl)-Ndelta-hemiphthaloyl- L-ornithine (PT523)” (J Med Chem, 1998).
pIC50, pKi: −log10 of the molar value.

Key:
[1] = target: T1, Dihydrofolate reductase (Homo sapiens, UniProt P00374); test: Compound was evaluated for the inhibition of Dihydrofolate reductase at concentration ranged from 0.15-0.50 uM
T1 sequence (P00374 whole entry): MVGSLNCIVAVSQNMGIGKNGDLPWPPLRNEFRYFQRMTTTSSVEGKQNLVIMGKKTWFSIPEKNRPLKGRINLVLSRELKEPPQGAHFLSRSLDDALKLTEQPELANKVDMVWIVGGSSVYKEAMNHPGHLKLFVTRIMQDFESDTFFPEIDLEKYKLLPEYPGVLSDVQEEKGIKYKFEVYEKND

[2] = Compound was tested for in vitro antitumor activity, using SCC25 human head and neck squamous carcinoma cells; assay type: functional; conditions: SCC-25
Outline: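 Clonogenic assay: SCC25 cells exposed to graded drug concentrations for 72 h at 37 °C, 5% CO2, in DMEM with 10% FBS and hydrocortisone ([…]). Then replated as single cells at drug-dependent densities and grown in drug-free medium 10-14 days. Colonies stained with crystal violet; only colonies of ≥50 cells scored. IC50 is mean ± SD of ≥3 assays on different days.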

[3] = test system: 786-0; test: Compound was evaluated for in vitro activity against 786-0 kidney cell lines (Human tumor cells ); assay type: functional, cell-based
Outline: (§1)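 NCI Developmental Therapeutics Program human tumor cell panel; drug exposure in 96-well plates for the last 48 h of a 72-h incubation, then cells stained for total protein with sulforhodamine B per the standard NCI protocol. Data supplied by NCI.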

[4] = test system: A498; test: Compound was evaluated for in vitro activity against A498 kidney cell lines (Human tumor cells ); assay type: functional, cell-based; outline: as §1
[5] = test system: ACHN; test: Compound was evaluated for in vitro activity against ACHN kidney cell lines (Human tumor cells ); assay type: functional, cell-based; outline: as §1
[6] = test system: A549; test: Compound was evaluated for in vitro activity against A549/ATCC lung cancer cell lines (Human tumor cells )
[7] = test system: BT-549; test: Compound was evaluated for in vitro activity against BT-549 breast cancer cell lines (Human tumor cells ); assay type: functional, cell-based; outline: as §1
[8] = test system: CCRF-CEM; test: Compound was evaluated for in vitro activity against CCRF-CEM leukemia cell lines (Human tumor cells ); assay type: functional, cell-based; outline: as §1
[9] = test system: HCT-15; test: Compound was evaluated for in vitro activity against HCT-15 Colon cell lines (Human tumor cells ); assay type: functional, cell-based; outline: as §1
[10] = test system: HCT-116; test: Compound was evaluated for in vitro activity against HCT116 Colon cell lines (Human tumor cells ); assay type: functional, cell-based; outline: as §1
[11] = test system: HOP-92; test: Compound was evaluated for in vitro activity against HOP-92 lung cancer cell lines (Human tumor cells ); assay type: functional, cell-based; outline: as §1
[12] = test system: HCC 2998; test: Compound was evaluated for in vitro activity against HCC2998 Colon cell lines (Human tumor cells ); assay type: functional, cell-based; outline: as §1
[13] = test system: HL-60; test: Compound was evaluated for in vitro activity against HL-60(TB) leukemia cell lines (Human tumor cells ); assay type: functional, cell-based; outline: as §1
[14] = test system: Hs-578T; test: Compound was evaluated for in vitro activity against Hs 578.T breast cancer cell lines (Human tumor cells ); assay type: functional, cell-based; outline: as §1
[15] = test system: KM12; test: Compound was evaluated for in vitro activity against KM-12 Colon cell lines (Human tumor cells ); assay type: functional, cell-based; outline: as §1
[16] = test system: K562; test: Compound was evaluated for in vitro activity against K562 leukemia cell lines (Human tumor cells ); assay type: functional, cell-based; outline: as §1
[17] = test system: IGROV-1; test: Compound was evaluated for in vitro activity against IGROV1 Ovary cell lines (Human tumor cells ); assay type: functional, cell-based; outline: as §1
[18] = test system: M14; test: Compound was evaluated for in vitro activity against M14 Melanoma cell lines (Human tumor cells ); assay type: functional, cell-based; outline: as §1
[19] = test system: LOX IMVI; test: Compound was evaluated for in vitro activity against LOXIMV1 Melanoma cell lines (Human tumor cells ); assay type: functional, cell-based
Outline: (§2)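 Total protein then stained with sulforhodamine B following the standard NCI protocol. Data supplied by the NCI Developmental Therapeutics Program.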

[20] = test system: MDA-MB-435; test: Compound was evaluated for in vitro activity against MDA-MB-435 breast cancer cell lines (Human tumor cells ); assay type: functional, cell-based; outline: as §1
[21] = test system: NCI-H460; test: Compound was evaluated for in vitro activity against NCI-H460 lung cancer cell lines (Human tumor cells ); assay type: functional, cell-based; outline: as §1
[22] = test system: NCI-H226; test: Compound was evaluated for in vitro activity against NCI-H226 lung cancer cell lines (Human tumor cells ); assay type: functional, cell-based; outline: as §1
[23] = test system: OVCAR-3; test: Compound was evaluated for in vitro activity against OVCAR-3 Ovary cell lines (Human tumor cells ); assay type: functional, cell-based; outline: as §2
[24] = test system: OVCAR-8; test: Compound was evaluated for in vitro activity against OVCAR-8 Ovary cell lines (Human tumor cells ); assay type: functional, cell-based; outline: as §1
[25] = test system: OVCAR-4; test: Compound was evaluated for in vitro activity against OVCAR-4 Ovary cell lines (Human tumor cells ); assay type: functional, cell-based; outline: as §1
[26] = test system: OVCAR-5; test: Compound was evaluated for in vitro activity against OVCAR-5 Ovary cell lines (Human tumor cells ); assay type: functional, cell-based; outline: as §1
[27] = test system: NCI-H23; test: Compound was evaluated for in vitro activity against NCI-H23 lung cancer cell lines (Human tumor cells ); assay type: functional, cell-based; outline: as §1
[28] = test system: PC-3; test: Compound was evaluated for in vitro activity against PC-3 prostate cell lines (Human tumor cells ); assay type: functional, cell-based; outline: as §1
[29] = test system: RXF 393; test: Compound was evaluated for in vitro activity against RXF-393 kidney cell lines (Human tumor cells ); assay type: functional, cell-based; outline: as §1
[30] = test system: RPMI-8226; test: Compound was evaluated for in vitro activity against RPMI-8226 leukemia cell lines (Human tumor cells ); assay type: functional, cell-based; outline: as §1
[31] = test system: SF-268; test: Compound was evaluated for in vitro activity against SF-268 CNS cell lines (Human tumor cells ); assay type: functional, cell-based; outline: as §1
[32] = test system: SF-295; test: Compound was evaluated for in vitro activity against SF-295 CNS cell lines (Human tumor cells ); assay type: functional, cell-based; outline: as §1
[33] = test system: SNB-; test: Compound was evaluated for in vitro activity against […] CNS cell lines (Human tumor cells ); assay type: functional, cell-based; outline: as §1
[34] = test system: SR; test: Compound was evaluated for in vitro activity against SR leukemia cell lines (Human tumor cells ); assay type: functional, cell-based; outline: as §1
[35] = test system: SK-MEL-2; test: Compound was evaluated for in vitro activity against SK-MEL-2 Melanoma cell lines (Human tumor cells ); assay type: functional, cell-based; outline: as §1
[36] = test system: SK-MEL-5; test: Compound was evaluated for in vitro activity against SK-MEL-5 Melanoma cell lines (Human tumor cells ); assay type: functional, cell-based; outline: as §1
[37] = test system: TK-10; test: Compound was evaluated for in vitro activity against TK-10 kidney cell lines (Human tumor cells ); assay type: functional, cell-based; outline: as §1
[38] = test system: T47D; test: Compound was evaluated for in vitro activity against T-47D breast cancer cell lines (Human tumor cells ); assay type: functional, cell-based; outline: as §1
[39] = test system: UACC-257; test: Compound was evaluated for in vitro activity against UACC-257 Melanoma cell lines (Human tumor cells ); assay type: functional, cell-based; outline: as §1
[40] = test system: U-251; test: Compound was evaluated for in vitro activity against U251 CNS cell lines (Human tumor cells ); assay type: functional, cell-based; outline: as §1
[41] = test system: NCI-H522; test: Compound was evaluated for in vitro activity against NCI-H522 lung cancer cell lines (Human tumor cells ); assay type: functional, cell-based; outline: as §1
[42] = test system: SF-539; test: Compound was evaluated for in vitro activity against SF-539 CNS cell lines (Human tumor cells ); assay type: functional, cell-based; outline: as §2
[43] = test system: MOLT-4; test: Compound was evaluated for in vitro activity against MOLT-4 leukemia cell lines (Human tumor cells ); assay type: functional, cell-based; outline: as §1
[44] = test system: UACC-62; test: Compound was evaluated for in vitro activity against UACC-62 Melanoma cell lines (Human tumor cells ); assay type: functional, cell-based; outline: as §1

Nc1nc(N)c2c(Cl)c(CNc3ccc(C(=O)NC(CCCNC(=O)c4ccccc4C(=O)O)C(=O)O)cc3)ccc2n1 (stereo not given)
pKi [1]: 12.96
pIC50 [2]: 9.48

Cc1c(CNc2ccc(C(=O)NC(CCCNC(=O)c3ccccc3C(=O)O)C(=O)O)cc2)ccc2nc(N)nc(N)c12 (stereo not given)
pKi [1]: 13.00
pIC50 [2]: 9.36

Nc1nc(N)c2nc(CNc3ccc(C(=O)NC(CCCNC(=O)c4ccccc4C(=O)O)C(=O)O)cc3)ccc2n1 (stereo not given)
pKi [1]: 12.72
pIC50 [2]: 8.92

Nc1nc(N)c2nc(CNc3ccc(C(=O)NC(CCCNC(=O)c4ccccc4C(=O)O)C(=O)O)cc3)cnc2n1 (stereo not given)
pIC50 [3]: 9.30
pIC50 [4]: < 6.00
pIC50 [5]: 9.09
pIC50 [6]: 9.24
pIC50 [7]: < 6.00
pIC50 [8]: 8.82
pKi [1]: 12.46
pIC50 [9]: 9.22
pIC50 [10]: 9.74
pIC50 [11]: 8.12
pIC50 [12]: 8.89
pIC50 [13]: 9.39
pIC50 [14]: < 7.00
pIC50 [15]: 8.66
pIC50 [16]: 9.52
pIC50 [17]: < 7.00
pIC50 [18]: < 7.00
pIC50 [19]: 9.64
pIC50 [20]: 8.51
pIC50 [21]: 9.37
pIC50 [22]: < 7.00
pIC50 [23]: 7.34
pIC50 [24]: 9.28
pIC50 [25]: < 7.00
pIC50 [26]: 9.00
pIC50 [27]: 8.59
pIC50 [28]: < 7.00
pIC50 [29]: 8.07
pIC50 [30]: < 7.00
pIC50 [31]: 9.14
pIC50 [32]: 9.29
pIC50 [33]: < 7.00
pIC50 [34]: 9.38
pIC50 [35]: < 7.00
pIC50 [2]: 8.74
pIC50 [36]: 8.33
pIC50 [37]: 8.02
pIC50 [38]: < 6.00
pIC50 [39]: 7.60
pIC50 [40]: 8.28
pIC50 [41]: 8.19
pIC50 [42]: 8.64
pIC50 [43]: 8.28
pIC50 [44]: 9.25
